Test results: ChEMBL document CHEMBL3593206, “SAR Studies of Exosite-Binding Substrate-Selective Inhibitors of A Disintegrin And Metalloprotease 17 (ADAM17) and Application as Selective in Vitro Probes” (J Med Chem, 2015)

Tests used:
[1] = biological target: T1, Disintegrin and metalloproteinase domain-containing protein 10 (Homo sapiens, UniProt O14672); assay: Inhibition of ADAM10 (unknown origin) preincubated for 30 mins followed by substrate addition measured every 30 mins for 2 hrs by fluorescence assay
T1 sequence (O14672 whole entry): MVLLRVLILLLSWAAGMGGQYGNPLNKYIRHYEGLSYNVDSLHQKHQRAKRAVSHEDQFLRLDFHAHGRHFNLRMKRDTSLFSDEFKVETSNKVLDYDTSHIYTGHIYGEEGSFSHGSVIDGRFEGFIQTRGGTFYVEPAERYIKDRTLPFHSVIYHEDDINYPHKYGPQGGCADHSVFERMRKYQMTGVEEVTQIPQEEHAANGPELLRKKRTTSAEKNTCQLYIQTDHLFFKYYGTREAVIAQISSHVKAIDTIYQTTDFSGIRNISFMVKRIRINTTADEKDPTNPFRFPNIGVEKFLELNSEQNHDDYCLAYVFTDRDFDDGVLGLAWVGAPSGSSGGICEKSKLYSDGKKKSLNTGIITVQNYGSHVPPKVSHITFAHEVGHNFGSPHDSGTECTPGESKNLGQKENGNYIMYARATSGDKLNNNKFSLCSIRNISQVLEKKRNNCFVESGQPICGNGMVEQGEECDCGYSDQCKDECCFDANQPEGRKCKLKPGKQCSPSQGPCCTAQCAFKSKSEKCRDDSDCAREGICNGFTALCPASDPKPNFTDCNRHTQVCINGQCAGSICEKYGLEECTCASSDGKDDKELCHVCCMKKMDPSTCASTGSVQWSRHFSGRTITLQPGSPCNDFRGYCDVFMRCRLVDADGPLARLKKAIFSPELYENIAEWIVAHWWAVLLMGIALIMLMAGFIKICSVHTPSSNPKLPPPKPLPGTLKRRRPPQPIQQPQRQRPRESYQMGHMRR
Procedure, shortened: (§1)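 Enzyme at 30 nM (3× solution) in 10 mM Hepes, 0.001% Brij-35, pH 7.5. Inhibitor series of 10 points, 1:3, from 300 μM, preincubated 30 min at RT. Glycosylated substrate added from a 30 μM 3× solution. Fluorescence (ex 360/em 460 nm) read every 30 min for 2 h. Inhibition taken from hydrolysis rates against substrate-only and substrate-plus-enzyme wells.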

[2] = biological target: T2, Disintegrin and metalloproteinase domain-containing protein 17 (Homo sapiens, UniProt P78536); assay: Inhibition of ADAM17 (unknown origin) preincubated for 30 mins followed by substrate addition measured every 30 mins for 2 hrs by fluorescence assay; procedure, shortened: as §1
[3] = biological target: T3, Disintegrin and metalloproteinase domain-containing protein 10 (Homo sapiens) (UniProt O14672); assay: Inhibition of ADAM10 (unknown origin) at 100 uM preincubated for 30 mins followed by substrate addition measured every 30 mins for 2 hrs by fluorescence assay relative to control; procedure, shortened: as §1
T3 sequence (whole entry): T1 sequence (O14672 whole entry)

[4] = biological target: T4, 72 kDa type IV collagenase (Homo sapiens, UniProt P08253); assay: Inhibition of MMP2 (unknown origin) using Mca-KLPGL-Dnp-AR as substrate preincubated for 30 mins followed by substrate addition measured after 1 hr by fluorescence assay
Procedure, shortened: (§2)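 Inhibitor as 10-point 1:3 dilutions from 300 μM, 30 min at RT. Substrate added from a 30 μM 3× solution. Single fluorescence read (ex 324/em 393 nm) after 1 h at RT.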
Target sequence in this assay (P08253 whole entry): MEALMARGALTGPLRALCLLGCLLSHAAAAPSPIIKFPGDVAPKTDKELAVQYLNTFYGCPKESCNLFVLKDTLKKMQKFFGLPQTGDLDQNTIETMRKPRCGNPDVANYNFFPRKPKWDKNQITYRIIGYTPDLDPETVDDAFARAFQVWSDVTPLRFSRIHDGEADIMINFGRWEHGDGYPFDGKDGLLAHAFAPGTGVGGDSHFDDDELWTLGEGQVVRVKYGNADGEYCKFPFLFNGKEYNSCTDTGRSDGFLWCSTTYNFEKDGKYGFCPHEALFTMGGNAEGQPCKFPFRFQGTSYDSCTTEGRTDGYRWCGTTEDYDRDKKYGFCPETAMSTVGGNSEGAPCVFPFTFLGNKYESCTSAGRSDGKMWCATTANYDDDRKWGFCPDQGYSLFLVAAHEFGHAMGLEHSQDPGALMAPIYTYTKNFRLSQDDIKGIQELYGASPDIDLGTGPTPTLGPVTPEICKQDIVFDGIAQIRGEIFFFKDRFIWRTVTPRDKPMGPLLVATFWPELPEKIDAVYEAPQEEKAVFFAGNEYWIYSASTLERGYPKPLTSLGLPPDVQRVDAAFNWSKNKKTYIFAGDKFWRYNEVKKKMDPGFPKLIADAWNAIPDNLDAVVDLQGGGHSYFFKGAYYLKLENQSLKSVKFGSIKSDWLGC

Neutrophil collagenase [5] = biological target: T5, Neutrophil collagenase (Homo sapiens, UniProt P22894); assay: Inhibition of MMP8 (unknown origin) using Mca-KLPGL-Dnp-AR as substrate preincubated for 30 mins followed by substrate addition measured after 1 hr by fluorescence assay; procedure, shortened: as §2
Target sequence in this assay (P22894 whole entry): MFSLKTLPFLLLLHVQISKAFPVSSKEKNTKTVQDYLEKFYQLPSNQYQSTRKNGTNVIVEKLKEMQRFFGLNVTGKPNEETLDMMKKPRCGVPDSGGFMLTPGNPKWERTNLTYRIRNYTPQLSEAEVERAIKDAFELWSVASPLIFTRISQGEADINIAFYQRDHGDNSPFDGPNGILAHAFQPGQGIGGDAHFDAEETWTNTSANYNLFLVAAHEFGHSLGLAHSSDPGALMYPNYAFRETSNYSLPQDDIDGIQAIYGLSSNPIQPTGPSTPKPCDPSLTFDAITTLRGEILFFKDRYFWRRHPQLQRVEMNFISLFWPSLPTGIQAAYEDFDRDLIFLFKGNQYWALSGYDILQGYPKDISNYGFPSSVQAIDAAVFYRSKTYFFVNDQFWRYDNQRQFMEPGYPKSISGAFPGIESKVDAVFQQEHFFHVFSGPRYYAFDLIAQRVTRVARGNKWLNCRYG

[6] = biological target: T6, Matrix metalloproteinase-9 (Homo sapiens, UniProt P14780); assay: Inhibition of MMP9 (unknown origin) using Mca-KLPGL-Dnp-AR as substrate preincubated for 30 mins followed by substrate addition measured after 1 hr by fluorescence assay; procedure, shortened: as §2
[7] = biological target: T7, Matrix metalloproteinase-14 (Homo sapiens, UniProt P50281); assay: Inhibition of MMP14 (unknown origin) using Mca-KLPGL-Dnp-AR as substrate preincubated for 30 mins followed by substrate addition measured after 1 hr by fluorescence assay; procedure, shortened: as §2
[8] = biological target: T4, 72 kDa type IV collagenase; assay: Inhibition of MMP2 (unknown origin) using Mca-KLPGL-Dnp-AR as substrate at 100 uM preincubated for 30 mins followed by substrate addition measured after 1 hr by fluorescence assay relative to control; procedure, shortened: as §2
Target sequence in this assay (P08253 110-660 limits assumed): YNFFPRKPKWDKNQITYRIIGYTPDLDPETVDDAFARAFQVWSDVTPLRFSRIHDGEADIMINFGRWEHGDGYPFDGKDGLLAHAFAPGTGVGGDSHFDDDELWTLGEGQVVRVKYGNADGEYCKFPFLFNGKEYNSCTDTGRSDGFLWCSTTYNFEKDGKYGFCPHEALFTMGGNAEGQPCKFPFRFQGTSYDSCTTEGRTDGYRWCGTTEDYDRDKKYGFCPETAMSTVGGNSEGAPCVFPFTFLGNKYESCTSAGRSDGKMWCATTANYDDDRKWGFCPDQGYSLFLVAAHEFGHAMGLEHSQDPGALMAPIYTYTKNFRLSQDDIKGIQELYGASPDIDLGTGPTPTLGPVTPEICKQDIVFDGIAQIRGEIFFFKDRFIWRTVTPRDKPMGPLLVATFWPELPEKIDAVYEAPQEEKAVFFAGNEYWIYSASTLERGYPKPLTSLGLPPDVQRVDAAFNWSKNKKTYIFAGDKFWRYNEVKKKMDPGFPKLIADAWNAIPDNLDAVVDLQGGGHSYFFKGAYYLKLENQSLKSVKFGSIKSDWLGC

Neutrophil collagenase [9] = biological target: T5, Neutrophil collagenase; assay: Inhibition of MMP8 (unknown origin) using Mca-KLPGL-Dnp-AR as substrate at 100 uM preincubated for 30 mins followed by substrate addition measured after 1 hr by fluorescence assay relative to control; procedure, shortened: as §2
Target sequence in this assay (P22894 101-467 limits assumed): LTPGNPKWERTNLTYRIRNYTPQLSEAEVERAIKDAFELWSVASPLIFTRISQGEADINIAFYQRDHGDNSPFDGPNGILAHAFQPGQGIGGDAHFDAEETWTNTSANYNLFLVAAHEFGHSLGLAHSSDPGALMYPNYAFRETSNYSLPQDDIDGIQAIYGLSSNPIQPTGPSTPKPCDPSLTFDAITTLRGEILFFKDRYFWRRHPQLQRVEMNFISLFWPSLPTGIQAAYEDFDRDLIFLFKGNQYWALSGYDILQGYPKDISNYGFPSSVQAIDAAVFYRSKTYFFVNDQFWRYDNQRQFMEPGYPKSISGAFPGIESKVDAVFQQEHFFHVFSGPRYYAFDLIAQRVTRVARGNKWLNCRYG

[10] = biological target: T6, Matrix metalloproteinase-9; assay: Inhibition of MMP9 (unknown origin) using Mca-KLPGL-Dnp-AR as substrate at 100 uM preincubated for 30 mins followed by substrate addition measured after 1 hr by fluorescence assay relative to control; procedure, shortened: as §2
[11] = biological target: T7, Matrix metalloproteinase-14; assay: Inhibition of MMP14 (unknown origin) using Mca-KLPGL-Dnp-AR as substrate at 100 uM preincubated for 30 mins followed by substrate addition measured after 1 hr by fluorescence assay relative to control
[12] = biological target: T2, Disintegrin and metalloproteinase domain-containing protein 17; assay: Inhibition of ADAM17 (unknown origin) at 100 uM preincubated for 30 mins followed by substrate addition measured every 30 mins for 2 hrs by fluorescence assay relative to control; procedure, shortened: as §1
[13] = Cytotoxicity against CHOK1 cells assessed as inhibition of cell viability up to 33 uM after 72 hrs by CellTiter-Glo assay; type: cell-based, Cricetulus griseus; conditions: chinese hamster, cho-k1, 72 h
A549 = assay: Cytotoxicity against human A549 cells assessed as inhibition of cell viability up to 33 uM after 72 hrs by CellTiter-Glo assay; type: cell-based; conditions: a549, 72 h
HepG2 = assay: Cytotoxicity against human HepG2 cells assessed as inhibition of cell viability up to 33 uM after 72 hrs by CellTiter-Glo assay; type: cell-based; conditions: hepg2, 72 h
MDA-MB-231 = assay: Cytotoxicity against human MDA-MB-231 cells assessed as inhibition of cell viability up to 33 uM after 72 hrs by CellTiter-Glo assay; type: cell-based; conditions: mda-mb-231, 72 h
[14] = biological target: T2, Disintegrin and metalloproteinase domain-containing protein 17; assay: Inhibition of ADAM17 in human THP1 cells assessed as inhibition of LPS-stimulated TNFalpha cleavage at 25 uM after 1 hr by AlphaScreen assay relative to control; type: cell-based; conditions: THP-1
Procedure, shortened: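 THP-1 cells grown in RPMI 1640 with 10% FBS and 0.05 mM 2-mercaptoethanol; 3000 cells per well. Compound given in 3% DMSO for 1 h, then LPS added (1 μg/mL final) and cells incubated overnight at 37 °C. TNFα detected by AlphaScreen using anti-TNFα acceptor beads and streptavidin donor beads, each step 1 h in the dark at RT.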

[15] = biological target: T2, Disintegrin and metalloproteinase domain-containing protein 17; assay: Inhibition of ADAM17 in HTSMC assessed as inhibition of LPS-stimulated IL-8 shedding at 10 uM preincubated for 30 mins followed by LPS challenge measured after 4 to 24 hrs by ELISA
Procedure, shortened: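 HTSMCs stimulated with LPS for IL-8 release; compounds at 10 μM. Mean ± SEM, n = 3 from three independent experiments; one-way ANOVA with Dunnett post hoc test.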

[16] = biological target: T3, Disintegrin and metalloproteinase domain-containing protein 10 (Homo sapiens); assay: Inhibition of ADAM10 in HTSMC assessed as inhibition of PMA-stimulated release of CXCL16 at 10 uM preincubated for 30 mins followed by PMA challenge measured after 4 to 24 hrs by ELISA
[17] = biological target: T2, Disintegrin and metalloproteinase domain-containing protein 17; assay: Inhibition of ADAM17 in human A549 cells assessed as inhibition of PMA-stimulated heregulin shedding at 40 uM incubated for 1 hr followed by PMA stimulation measured after 1 hr; type: cell-based
Procedure, shortened: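 Heregulin shedding in A549 cells, with all compounds tested at 40 μM.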

[18] = biological target: T3, Disintegrin and metalloproteinase domain-containing protein 10 (Homo sapiens); assay: Inhibition of ADAM10 in human A549 cells assessed as inhibition of betacellulin shedding at 40 uM after 1 hr by ELISA; type: cell-based
Procedure, shortened: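 A549 cells were tested for betacellulin shedding at 40 μM, with Marimastat at 10 μM as control.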

[19] = biological target: T2, Disintegrin and metalloproteinase domain-containing protein 17; assay: Inhibition of ADAM17 in human A549 cells assessed as effect on PMA-stimulated TGFalpha shedding up to 100 uM preincubated for 1 hr followed by PMA stimulation measured after 1 hr by ELISA; type: cell-based
Procedure, shortened: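 TGFα shedding from PMA-treated A549 cells tested up to 100 μM. Marimastat at 10 μM served as control, with a non-PMA-treated control included; soluble TGFα measured in the supernatant.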

[20] = biological target: T3, Disintegrin and metalloproteinase domain-containing protein 10 (Homo sapiens); assay: Inhibition of ADAM10 in HTSMC assessed as inhibition of constitutive release of fractalkine/CX3CL1 at 10 uM preincubated for 30 mins measured after 4 to 24 hrs by ELISA

T6 sequence (P14780 whole entry): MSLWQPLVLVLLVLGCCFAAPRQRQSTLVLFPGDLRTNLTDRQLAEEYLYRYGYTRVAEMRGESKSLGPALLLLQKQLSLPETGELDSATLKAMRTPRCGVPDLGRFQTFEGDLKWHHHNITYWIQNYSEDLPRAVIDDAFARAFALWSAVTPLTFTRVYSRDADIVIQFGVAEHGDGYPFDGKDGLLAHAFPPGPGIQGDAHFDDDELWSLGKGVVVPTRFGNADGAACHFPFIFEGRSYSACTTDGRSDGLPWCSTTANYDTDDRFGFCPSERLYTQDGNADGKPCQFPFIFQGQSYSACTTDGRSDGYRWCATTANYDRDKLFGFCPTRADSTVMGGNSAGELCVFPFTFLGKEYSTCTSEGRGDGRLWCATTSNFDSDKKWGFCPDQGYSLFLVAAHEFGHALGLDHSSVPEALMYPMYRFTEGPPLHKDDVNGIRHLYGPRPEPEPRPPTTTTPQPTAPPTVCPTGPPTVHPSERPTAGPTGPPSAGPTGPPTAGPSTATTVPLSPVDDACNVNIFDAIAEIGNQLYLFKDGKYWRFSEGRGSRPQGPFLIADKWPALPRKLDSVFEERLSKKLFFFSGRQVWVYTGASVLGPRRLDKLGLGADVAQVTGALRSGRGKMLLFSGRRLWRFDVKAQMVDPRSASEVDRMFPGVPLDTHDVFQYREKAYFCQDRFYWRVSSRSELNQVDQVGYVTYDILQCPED
T2 sequence (P78536 whole entry, the tested form may be a part): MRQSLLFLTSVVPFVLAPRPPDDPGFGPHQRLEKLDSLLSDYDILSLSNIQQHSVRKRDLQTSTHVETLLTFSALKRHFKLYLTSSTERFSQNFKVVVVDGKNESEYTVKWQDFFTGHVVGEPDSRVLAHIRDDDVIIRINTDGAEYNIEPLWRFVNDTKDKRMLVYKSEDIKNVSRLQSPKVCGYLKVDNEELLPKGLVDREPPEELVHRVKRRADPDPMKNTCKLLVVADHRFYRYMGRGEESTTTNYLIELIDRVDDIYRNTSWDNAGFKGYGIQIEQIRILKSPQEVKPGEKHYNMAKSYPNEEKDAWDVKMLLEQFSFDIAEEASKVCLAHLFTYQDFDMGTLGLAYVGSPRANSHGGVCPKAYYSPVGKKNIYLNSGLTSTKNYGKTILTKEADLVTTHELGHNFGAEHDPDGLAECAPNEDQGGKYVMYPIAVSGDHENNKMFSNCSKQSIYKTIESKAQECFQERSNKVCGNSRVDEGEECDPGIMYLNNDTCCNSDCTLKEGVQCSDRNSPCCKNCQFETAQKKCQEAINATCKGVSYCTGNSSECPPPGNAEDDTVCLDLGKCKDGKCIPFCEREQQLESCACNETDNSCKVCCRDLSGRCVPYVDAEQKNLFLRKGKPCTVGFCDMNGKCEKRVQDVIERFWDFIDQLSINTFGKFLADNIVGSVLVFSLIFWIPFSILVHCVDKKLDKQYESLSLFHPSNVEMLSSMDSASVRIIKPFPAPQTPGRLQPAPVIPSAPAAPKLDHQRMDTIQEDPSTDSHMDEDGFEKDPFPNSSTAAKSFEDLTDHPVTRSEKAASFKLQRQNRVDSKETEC

With O=C1NC[C@@H](Cc2ccc3ccccc3c2)N(C[C@@H]2CCCN2C[C@H](Cc2ccc(O)cc2)N2C[C@H](Cc3ccc(O)cc3)N(CCC34CC5CC(CC(C5)C3)C4)C(=O)C2=O)C1=O the IC50 [1] was greater than 100 µM and the IC50 [2] was 8.1 µM.

Work on O=C1NC[C@H](Cc2ccccc2)N(C[C@@H]2CCCN2C[C@H](Cc2ccccc2)N2C[C@H](Cc3ccc(O)cc3)N(CCC34CC5CC(CC(C5)C3)C4)C(=O)C2=O)C1=O yielded an inhibition [3] of 0%, an IC50 [1] greater than 100 µM and an IC50 [2] of 11 µM. It also gave an IC50 [4] greater than 100 µM, an IC50 (Neutrophil collagenase [5]) greater than 100 µM and an IC50 [6] greater than 100 µM. It also gave an IC50 [7] greater than 100 µM, an inhibition [8] of 0% and an inhibition (Neutrophil collagenase [9]) of 0%. For the same compound, the inhibition [10] was 0%, the inhibition [11] was 0% and the inhibition [12] was 100%. For the same compound, the Activity [13] was “Non-toxic”, the Activity (A549) was “Non-toxic” and the Activity (HepG2) was “Non-toxic”. For the same compound, the Activity (MDA-MB-231) was “Non-toxic”, the inhibition [14] was 44% and the inhibition [15] was 62%. For the same compound, the inhibition [16] was 0%, the inhibition [17] was 0% and the inhibition [18] was 0%. The inhibition [19] was 0% and the inhibition [20] was 0%.

CCC[C@H]1CNC(=O)C(=O)N1C[C@@H]1CCCN1C[C@H](Cc1ccc(O)cc1)N1C[C@@H](Cc2ccc3ccccc3c2)N(CCC23CC4CC(CC(C4)C2)C3)C(=O)C1=O gave an IC50 [1] greater than 100 µM and an IC50 [2] of 7.9 µM.

CCC[C@H]1CNC(=O)C(=O)N1C[C@@H]1CCCN1C[C@H](Cc1ccc(O)cc1)N1C[C@H](Cc2ccc(O)cc2)N(CC2CCCCC2)C(=O)C1=O gave an IC50 [1] greater than 100 µM and an IC50 [2] of 29 µM.

With O=C1NC[C@@H](Cc2ccc3ccccc3c2)N(C[C@@H]2CCCN2C[C@H](Cc2ccc(O)cc2)N2C[C@@H](Cc3ccc(O)cc3)N(CCC34CC5CC(CC(C5)C3)C4)C(=O)C2=O)C1=O the IC50 [1] was greater than 100 µM and the IC50 [2] was 15 µM.

In the case of CCC[C@H]1CNC(=O)C(=O)N1C[C@@H]1CCCN1C[C@H](Cc1ccc(O)cc1)N1C[C@H](Cc2ccc(O)cc2)N(CC2CCC(C(C)(C)C)CC2)C(=O)C1=O (some centres not stated), the IC50 [1] is reported as greater than 100 µM and the IC50 [2] is reported as 10 µM.

CCC[C@H]1CNC(=O)C(=O)N1C[C@@H]1CCCN1C[C@H](Cc1ccc(O)cc1)N1C[C@H](Cc2ccc(O)cc2)N(CC2CCC2)C(=O)C1=O showed an IC50 [1] greater than 100 µM and an IC50 [2] of 94 µM.

O=C1NCC(Cc2ccccc2)N(C[C@@H]2CCCN2C[C@@H](CC2CCCCC2)N2C[C@H](Cc3ccccc3)N(CCc3ccccc3)C(=O)C2=O)C1=O (single isomer, unassigned) gave an inhibition [3] of 0%, an inhibition [8] of 0% and an inhibition (Neutrophil collagenase [9]) of 0%. The inhibition [10] was 0%, the inhibition [11] was 0% and the inhibition [12] was 100%. For the same compound, the inhibition [14] was 0%, the inhibition [17] was 34% and the inhibition [18] was 0%. The inhibition [19] was 0%.

Compound CCC[C@H]1CNC(=O)C(=O)N1C[C@@H]1CCCN1C[C@H](Cc1ccc(O)cc1)N1C[C@H](Cc2ccc(O)cc2)N(CC2CCCC2)C(=O)C1=O has an IC50 [1] greater than 100 µM and an IC50 [2] of 35 µM.
